Measurements of several laboratories.
Target: Aurora kinase B (AURKB, Homo sapiens, UniProt Q96GD4)

C[C@@H]1CN(c2ccc3ncc(-c4ccc5[nH]nc(C6CC6)c5c4)n3n2)C[C@H](C)O1  remaining binding (binding, competition with immobilised ligand; 0.5 µM): 82%
O=C(c1ccc(Nc2ncc(Cl)c(-c3ccc(Cl)s3)n2)cc1)N1CCC(N2CCCC2)CC1  remaining binding (binding, competition with immobilised ligand; 1 µM): 8.3%
N#Cc1ccccc1CSc1nnc2c(n1)[nH]c1ccccc12  remaining binding (binding, competition with immobilised ligand; 10 µM): 100%
Cc1c(C(=O)O)cc(-c2ccc(C3CCNCC3)cc2)c2ccc(-c3ccc(C(F)(F)F)cc3)cc12  remaining binding (cell-free assay, competition with immobilised ligand; 1 µM): 100%
CN(C)c1ncc(F)c(-c2cnn3ncccc23)n1  remaining binding (binding; 1 µM): 77%
O=C(NCC1CCOCC1)c1n[nH]cc1NC(=O)c1c(F)cccc1F  remaining binding (binding, competition with immobilised ligand; 1 µM): 78%
C[C@H]1CCN(c2nccc(-c3cnn4ncccc34)n2)C1  remaining binding (binding; 1 µM): 70%
O=C(NCc1ncc(C(F)(F)F)cc1Cl)c1ccc2c(c1)C1(CCS(=O)(=O)CC1)[C@@H](C1CC1)N2S(=O)(=O)c1ccc(F)cc1  remaining binding (cell-free assay, competition with immobilised ligand; 1 µM): 66%
COc1ccnn2ncc(-c3ccnc(N(C)C)n3)c12  remaining binding (binding; 1 µM): 100%
O=C(c1ccc(Nc2nccc(-c3cc4ccccc4s3)n2)cc1)N1CCC(N2CCCC2)CC1  remaining binding (binding, competition with immobilised ligand; 1 µM): 63%
CSc1cccnc1N1CCN(Cc2nc3ccccc3[nH]2)CC1  remaining binding (cell-free assay, competition with immobilised ligand; 1 µM): 67%
COc1cnc(Nc2cccc(S(N)(=O)=O)c2)nc1N1CCN(c2ccccc2)C(=O)C1  remaining binding (binding, competition with immobilised ligand; 1 µM): 63%
COc1ccc2c(O[C@@H]3C[C@H]4C(=O)N[C@]5(C(=O)O)CC5/C=C\CCCCC[C@H](NC(=O)OC5CCCC5)C(=O)N4C3)cc(-c3csc(NC(=O)C(C)C)n3)nc2c1C (stereo partly shown)  remaining binding (cell-free assay, competition with immobilised ligand; 1 µM): 91%
C[C@@H](c1ccc(-n2cnc3c(N)ncnc32)cc1)N1CCc2nn(C)c(Cc3ccccc3)c2C1=O  remaining binding (binding, competition with immobilised ligand; 0.1 µM): 65%
N[C@H]1CCN(c2nccc(-c3cnn4ncccc34)n2)C1  remaining binding (binding; 1 µM): 77%
CN(c1ccnc(CNc2nc(Nc3ccc4c(c3)CC(=O)N4)ncc2C(F)(F)F)n1)S(C)(=O)=O  remaining binding (cell-free assay, competition with immobilised ligand; 1 µM): 9.9%
O=C(c1ccc(Nc2ncc(Cl)c(-c3cc4ccccc4s3)n2)cc1)N1CCC(N2CCCC2)CC1  remaining binding (binding, competition with immobilised ligand; 1 µM): 17%
CNC(=O)[C@@H]1CC[C@@H](n2c(-c3ccc4cnccc4c3)nc3ccc(C(=O)NCc4cccc(C(N)=O)c4)cc32)C1  remaining binding (binding, competition with immobilised ligand; 1 µM): 95%
C[C@@H]1CN(c2cc(-c3n[nH]c4ccc(OC5(C)CC5)cc34)ncn2)C[C@H](C)O1  remaining binding (cell-free assay, competition with immobilised ligand; 0.1 µM): 73%
CN(CCCC(F)(F)F)c1nccc(-c2cnn3ncccc23)n1  remaining binding (binding; 1 µM): 98%
CCN1CCN(Cc2ccc(C(=O)Nc3ccc(C)c(Oc4ccc5c(c4)CC(=O)N5)c3)cc2C(F)(F)F)CC1  remaining binding (binding, competition with immobilised ligand; 1 µM): 100%
COc1cc(C(=O)N2CCC(N3CCN(C)CC3)CC2)ccc1Nc1ncc2c(n1)N(C)c1ccccc1C(=O)N2C  remaining binding (binding, competition with immobilised ligand; 10 µM): 38%
